Here are results for five compounds from ChEMBL document CHEMBL1671718, “Anti-Pseudomonas activity of frog skin antimicrobial peptides in a Caenorhabditis elegans infection model: a plausible mode of action in vitro and in vivo” (Antimicrob Agents Chemother, 2010).

The nature of series [1]: Toxicity in human RBC assessed as hemolytic activity <32 to 64 uM. In kind it is cell-based. Conditions: erythrocyte.
Series [2] concerns Pseudomonas aeruginosa. As to the kind of experiment: Antibacterial activity against multidrug-resistant Pseudomonas aeruginosa clinical isolate by broth microdilution method. In kind it is functional. The gist of the method:
(§1)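 Adapted CLSI broth microdilution in Mueller-Hinton broth; mid-log bacteria at 2 × 10^6 CFU/ml mixed 1:1 with peptide dilutions (2-fold series from 20% ethanol stocks, 1–64 μM). Growth read by absorbance at 595 nm after 18–20 h at 37°C; MIC = lowest concentration giving 100% growth inhibition.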

The subject of series [3] is Pseudomonas aeruginosa. As to the kind of experiment: Antibacterial activity against multidrug-resistant Pseudomonas aeruginosa clinical isolate infected in Caenorhabditis elegans assessed as worm survival at 0.01 nM after 48 hrs. It is filed as functional, organism-based.
Series [4] in a line: Toxicity in human RBC assessed as hemolytic activity at 64 uM. It is filed as cell-based, Erythrocyte. Conditions: red blood cells, read-out: Activity.
For series [5], the system named is Pseudomonas aeruginosa. The series can be described thus: Bactericidal activity against multidrug-resistant Pseudomonas aeruginosa clinical isolate assessed as concentration required for >= 3 log10 CFU/ml reduction in viable bacteria in Mueller-Hinton broth after 90 mins. It is filed as functional. Conditions: 1.5 h. An outline of the steps: (§2)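 Exponential-phase bacteria resuspended at 1 × 10^7 CFU/ml in MHB or PBS; 10 μl incubated with 2-fold peptide dilutions (2–64 μM) in 100 μl, 37°C, 90 min, then plated on LB agar and counted after overnight growth. Value = concentration giving ≥3 log10 CFU/ml reduction. Solvent control 0.6% ethanol.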

Series [6] relates to Pseudomonas aeruginosa. The series can be described thus: Bactericidal activity against multidrug-resistant Pseudomonas aeruginosa clinical isolate assessed as concentration required for >= 3 log10 CFU/ml reduction in viable bacteria in phosphate-buffer saline containing 150 mM sodium salt after 90 mins. In kind it is functional. Conditions: 1.5 h. The gist of the method: as §2

The nature of series [7]: Toxicity in human RBC assessed as hemolytic activity upto 64 uM. It is filed as cell-based. Conditions: erythrocyte. The gist of the method:
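Fresh erythrocytes from healthy human donors, washed three times in 0.9% NaCl, used as a 5% (vol/vol) final suspension. Peptides were dissolved in 20% ethanol and tested at 2 to 64 μM, with agitation at 37°C for 40 min. Hemoglobin release was read as supernatant absorbance at 540 nm. The blank was solvent at 0.6% final; hypotonic lysis gave 100%.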

In series [8] the test system is Pseudomonas aeruginosa. The series can be described thus: Antibacterial activity against multidrug-resistant Pseudomonas aeruginosa clinical isolate assessed as reduction in viable bacterial count at MIC after 5 mins by time-kill analysis. It is filed as functional. An outline of the steps:
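Bacteria grown in MHB at 37°C, diluted into PBS (about 1 × 10^5 CFU in 100 μl), incubated at 37°C with peptide at its MIC; 10 μl samples taken at intervals, diluted in MHB, plated on LB agar, CFU counted after overnight growth. Controls untreated or 0.6% ethanol solvent; three independent experiments, mean ± SD.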

Series [9] relates to Pseudomonas aeruginosa. As to the kind of experiment: Antibacterial activity against multidrug-resistant Pseudomonas aeruginosa clinical isolate infected in Caenorhabditis elegans assessed as increase in worm survival at 0.3 nM after 40 hrs relative untreated control. In kind it is functional. The gist of the method: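 N2 young adults infected 6 h at 25°C on modified NGM lawns of clinical isolate, washed in M9, 15 worms/well in 50 μl S medium with E. coli OP50 plus peptide (0.3 or 0.01 nM depending on peptide); 40 h at 25°C. Dead = no movement or muscle tone; at least three experiments, mean ± SD.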

Series [10] concerns Pseudomonas aeruginosa. As to the kind of experiment: Induction of membrane permeation on multidrug-resistant Pseudomonas aeruginosa clinical isolate infected in Caenorhabditis elegans assessed as increase in membrane permeability assessed as increase in membrane permeability by Sytox green dye influx assay. In kind it is functional, organism-based. An outline of the steps:
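N2 adults infected 16 h, washed in M9, held about 24 h at 25°C on K medium agar to expand gut bacteria (about 1,000 CFU/worm). 200 worms per well in 300 μl K medium with 1 μM Sytox Green, 5 min in the dark; 10 nM peptide added, fluorescence (485/535 nm) read at 25°C until plateau (about 40 min). Controls: 0.3% ethanol-treated infected worms and uninfected worms; two experiments.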

The test system of the next series is Escherichia coli. The series can be described thus: Induction of membrane permeation on GFP expressing Escherichia coli OP50 infected in Caenorhabditis elegans assessed as increase in membrane permeability assessed as increase in membrane permeability after 16 hrs post dose by Sytox green dye influx assay. In kind it is functional, organism-based.
The test system of series [11] is Pseudomonas aeruginosa. The series can be described thus: Antibacterial activity against multidrug-resistant Pseudomonas aeruginosa clinical isolate infected in Caenorhabditis elegans assessed as increase in worm survival within 6 days agar plate assay relative to untreated worm. It is filed as functional. An outline of the steps: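 Worms infected 6 h, washed in M9, 15 per 3.5-cm NGM plate with E. coli OP50, moved daily to fresh plates freshly spread with 200 μl of 0.5 nM peptide. Death scored as absence of touch-provoked movement over 6 days versus untreated infected worms; at least three experiments.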

The subject of series [12] is Pseudomonas aeruginosa. As to the kind of experiment: Antibacterial activity against Pseudomonas aeruginosa ATCC 15692 by broth microdilution method. It is filed as functional. An outline of the steps:
as §1
A general note: Broth dilution looks for growth in wells or tubes with falling amounts of substance.

Series [13] deals with Pseudomonas aeruginosa. The series can be described thus: Antibacterial activity against Pseudomonas aeruginosa ATCC 15692 expressing GFP infected in Caenorhabditis elegans assessed as reduction in viable bacterial count in intestinal lumen after 90 mins by fluorescence microscopy. It is filed as functional, organism-based. An outline of the steps:
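Nematodes infected 16 h with GFP-expressing ATCC 15692 (plasmid pSMC21, ampicillin-selected), moved to OP50 NGM plates with or without 0.5 nM peptide; after 90 min, gut fluorescence viewed by epifluorescence stereomicroscopy (GFP2 filter, ×60).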

Series [14] has as its system Pseudomonas aeruginosa. The series can be described thus: Antibacterial activity against multidrug-resistant Pseudomonas aeruginosa clinical isolate infected in Caenorhabditis elegans assessed as reduction in viable bacterial count in intestinal lumen after 24 hrs by agar plate assay relative to untreated worm. It is filed as functional. An outline of the steps: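 Worms infected 6 h, then on OP50 NGM plates with 0.5 nM peptide added. Before and after 1 day, 10 worms per replicate washed three times in M9 with 20 μg/ml gentamicin, lysed in M9–1% Triton X-100, and plated on LB with 100 μg/ml ampicillin; CFU counted after overnight growth at 37°C. At least three experiments.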

Series [15] can be described thus: Toxicity in human RBC assessed as hemolytic activity at 32 uM. Conditions: red blood cells, read-out: Activity. In kind it is cell-based, Erythrocyte.
In a further series the test system is Caenorhabditis elegans. As to the kind of experiment: Toxicity in multidrug-resistant Pseudomonas aeruginosa clinical isolate infected Caenorhabditis elegans induction of worm mortality at >0.01 nM after 48 hrs. Conditions: in vivo. It is filed as organism-based.

Molecules are shown by their SMILES. Values after ≈ are worked out from the molar mass of the structure shown. Active and inactive are the calls of the source. No cut-off for these calls is given here. Where a SMILES comes first, the peptide text is derived from it. Some results are limits rather than exact numbers.

As to `CC[C@H](C)[C@H](NC(=O)CNC(=O)[C@H](CO)NC(=O)[C@H](CC(C)C)NC(=O)[C@@H](NC(=O)[C@H](CCCCN)NC(=O)CNC(=O)[C@@H](NC(=O)[C@H](CC(C)C)NC(=O)[C@@H]1CCCN1C(=O)[C@H](CC(C)C)NC(=O)[C@@H](N)Cc1ccccc1)[C@@H](C)CC)C(C)C)C(=O)N[C@@H](CC(C)C)C(N)=O` (H-FLPLIGKVLSGIL-NH2), in [1], the Activity result is listed as “Non-toxic”. Besides, the MIC against Pseudomonas aeruginosa [2], in the series with Pseudomonas aeruginosa [5] and in the series on Pseudomonas aeruginosa [6] was above 64 µM each time. In the series with Pseudomonas aeruginosa [3], the result was inactive. Also, the hemolysis at 64 µM in [4] amounted to 12%.
As to `CC[C@H](C)[C@H](NC(=O)CN)C(=O)N[C@@H](Cc1ccccc1)C(=O)N[C@@H](CO)C(=O)N[C@@H](CCCCN)C(=O)N[C@@H](CC(C)C)C(=O)N[C@@H](C)C(=O)NCC(=O)N[C@@H](CCCCN)C(=O)N[C@@H](CCCCN)C(=O)N[C@H](C(=O)N[C@@H](CCCCN)C(=O)N[C@@H](CC(N)=O)C(=O)N[C@@H](CC(C)C)C(=O)N[C@@H](CC(C)C)C(=O)N[C@H](C(=O)N[C@@H](CO)C(=O)NCC(=O)N[C@@H](CC(C)C)C(=O)N[C@@H](CCCCN)C(=O)NCC(N)=O)[C@@H](C)CC)[C@@H](C)CC` (H-GIFSKLAGKKIKNLLISGLKG-NH2), the MIC (usually the least concentration at which growth counts as inhibited) in the series on Pseudomonas aeruginosa [2] worked out at 4 µM (≈ 8.74 µg/mL); in the series with Pseudomonas aeruginosa [5] it was 16 µM (≈ 35 µg/mL); with Pseudomonas aeruginosa [6], 4 µM. Besides, the result in the series on Pseudomonas aeruginosa [3] was inactive. The Activity result in series [7] is on record as “Non-toxic”. In addition, the CFU/ml in the series on Pseudomonas aeruginosa [8] turned out to be 998000.
On to `CC[C@H](C)[C@H](NC(=O)CN)C(=O)N[C@@H](Cc1ccccc1)C(=O)N[C@@H](CO)C(=O)N[C@@H](CCCCN)C(=O)N[C@@H](CC(C)C)C(=O)N[C@@H](C)C(=O)NCC(=O)N[C@@H](CCCCN)C(=O)N[C@@H](CCCCN)C(=O)N[C@@H](CC(C)C)C(=O)N[C@@H](CCCCN)C(=O)N[C@@H](CC(N)=O)C(=O)N[C@@H](CC(C)C)C(=O)N[C@@H](CC(C)C)C(=O)N[C@H](C(=O)N[C@@H](CO)C(=O)NCC(N)=O)[C@@H](C)CC` (H-GIFSKLAGKKLKNLLISG-NH2), for which the entries for the “fold change (FC)” value with Pseudomonas aeruginosa [9], in the series with Pseudomonas aeruginosa [11] and in the series on Pseudomonas aeruginosa [14] were 4, 2 and 5, respectively. The result in the series with Pseudomonas aeruginosa [10] and with Pseudomonas aeruginosa [13] was Active. Also, the MIC came to 8 µM (≈ 15.1 µg/mL) in the series with Pseudomonas aeruginosa [2], 64 µM (≈ 121 µg/mL) in the series with Pseudomonas aeruginosa [5], 16 µM with Pseudomonas aeruginosa [6] and 8 µM (≈ 15.1 µg/mL) in the series on Pseudomonas aeruginosa [12]. The result in the series with Pseudomonas aeruginosa [3] and in the series on Escherichia coli was inactive. In addition, the Activity entry in [7] is on record as “Non-toxic”. In addition, the CFU/ml in the series with Pseudomonas aeruginosa [8] turned out to be 950000.
As for `CC[C@H](C)[C@H](NC(=O)[C@@H]1CCCN1C(=O)[C@H](CC(C)C)NC(=O)[C@@H](N)CC(C)C)C(=O)N[C@H](C(=O)NCC(=O)N[C@@H](CC(N)=O)C(=O)N[C@@H](CC(C)C)C(=O)N[C@@H](CC(C)C)C(=O)N[C@@H](CCCCN)C(=O)N[C@@H](CO)C(=O)N[C@@H](CC(C)C)C(=O)N[C@@H](CC(C)C)C(N)=O)C(C)C` (H-LLPIVGNLLKSLL-NH2), in [15], the hemolysis at 32 µM stood at 5%. Besides, the “fold change (FC)” value in the series with Pseudomonas aeruginosa [9] came out at 4. Besides, the Activity result in [1] is “Non-toxic”. Also, the MIC against Pseudomonas aeruginosa [2], with Pseudomonas aeruginosa [5], in the series with Pseudomonas aeruginosa [6] and in the series on Pseudomonas aeruginosa [12] was above 64 µM in each case. Moreover, the outcome in the series with Pseudomonas aeruginosa [3] was inactive. The result with Pseudomonas aeruginosa [13] and in the series on Pseudomonas aeruginosa [14] was Active.
`CC[C@H](C)[C@H](NC(=O)[C@H](CCCNC(=N)N)NC(=O)CNC(=O)[C@H](CC(C)C)NC(=O)[C@H](Cc1ccccc1)NC(=O)[C@H](CCCCN)NC(=O)[C@H](CO)NC(=O)[C@H](Cc1ccccc1)NC(=O)[C@H](Cc1c[nH]c2ccccc12)NC(=O)[C@H](CCC(N)=O)NC(=O)[C@@H](NC(=O)[C@@H](N)Cc1ccccc1)C(C)C)C(=O)N[C@@H](CC(C)C)C(N)=O` [TEMPORIN L] (H-FVQWFSKFLGRIL-NH2): the MIC with Pseudomonas aeruginosa [2] was 64 µM (≈ 105 µg/mL); in the series with Pseudomonas aeruginosa [5], above 64 µM; in the series on Pseudomonas aeruginosa [6] it was 16 µM. Moreover, in the series on Pseudomonas aeruginosa [3], the outcome was inactive. In the series on Caenorhabditis elegans, the Activity result is “Toxic”.
